Data: ChEMBL document CHEMBL3351569, “Synthesis and antiproliferative activity of some new thieno[2,3-d]pyrimidin-4(3H)-ones containing 1,2,4-triazole and 1,3,4-thiadiazole moiety” (Eur J Med Chem, 2014)
Values belong to the compound of their own block, whether it stands above or below them.

What was measured:
[1] = tested on: HeLa; experiment: Cytotoxicity against human HeLa cells assessed as reduction in cell viability after 24 hrs by MTS assay; type: functional, cell-based
Procedure, shortened: (§1)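 Compounds were dissolved in DMSO at 4 mg/ml (stock) and diluted 1:10, 1:100, 1:1000 and 1:10 000. Cells were incubated 24 h with compound, with untreated cells in unmodified medium as the control. MTS reagent was then added for 2 h at 37°C under 5% CO2/95% air, and absorbance was read at 490 nm. Viability is expressed as % of untreated control (100%) at each concentration, and IC50/EC50 were calculated from it.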

[2] = tested on: HepG2; experiment: Cytotoxicity against human HepG2 cells assessed as reduction in cell viability after 24 hrs by MTS assay; type: functional, cell-based; conditions: HepG2, 24 h; procedure, shortened: as §1
[3] = tested on: HT-29; experiment: Antiproliferative activity against human HT-29 cells by CellTiter-96 non-radioactive assay; type: functional, cell-based; procedure, shortened: as §1
[4] = tested on: MDA-MB-231; experiment: Antiproliferative activity against human MDA-MB-231 cells by CellTiter-96 non-radioactive assay; type: functional, cell-based; procedure, shortened: as §1
[5] = Antiproliferative activity against human LEP-3 cells by CellTiter-96 non-radioactive assay; type: cell-based; procedure, shortened: as §1
[6] = tested on: HeLa; experiment: Antiproliferative activity against human HeLa cells by CellTiter-96 non-radioactive assay; type: functional, cell-based; procedure, shortened: as §1
[7] = tested on: HT-29; experiment: Cytotoxicity against human HT-29 cells assessed as reduction in cell viability after 24 hrs by MTS assay; type: functional, cell-based; conditions: HT-29, 24 h; procedure, shortened: as §1
[8] = tested on: MDA-MB-231; experiment: Cytotoxicity against human MDA-MB-231 cells assessed as reduction in cell viability after 24 hrs by MTS assay; type: functional, cell-based; conditions: MDA-MB-231, 24 h; procedure, shortened: as §1
[9] = Cytotoxicity against human LEP-3 cells assessed as reduction in cell viability after 24 hrs by MTS assay; type: cell-based; conditions: LEP-3, 24 h; procedure, shortened: as §1
[10] = tested on: HepG2; experiment: Antiproliferative activity against human HepG2 cells by CellTiter-96 non-radioactive assay; type: functional, cell-based; procedure, shortened: as §1

SMILES: Cc1c(C(=O)O)sc2nc(Cc3nnc(S)n3-c3ccccc3)[nH]c(=O)c12
IC50 [2]: 0.29 µM
EC50 [3]: 0.86 µM
EC50 [4]: 0.3 µM
EC50 [6]: 0.12 µM
EC50 [5]: 1.21 µM

SMILES: CCNc1nnc(Cc2nc3sc4c(c3c(=O)[nH]2)CCCC4)s1
IC50 [7]: 0.097 µM
IC50 [8]: 1.26 µM
IC50 [1]: 3.8 µM
IC50 [2]: 0.21 µM
IC50 [9]: 0.44 µM

SMILES: CCNc1nnc(Cc2nc3sc(C(=O)OCC)c(C)c3c(=O)[nH]2)s1
IC50 [8]: 0.0012 µM
IC50 [1]: 3.31 µM
EC50 [3]: 0.42 µM
EC50 [10]: 1.26 µM
EC50 [5]: 0.31 µM

SMILES: O=c1[nH]c(Cc2nnc(Nc3ccccc3)s2)nc2sc3c(c12)CCCC3
IC50 [7]: 0.13 µM
IC50 [8]: 0.0374 µM
IC50 [1]: 1.85 µM
IC50 [2]: 1.23 µM
IC50 [9]: 3.17 µM

SMILES: CCOC(=O)c1sc2nc(Cc3nnc(Nc4ccccc4)s3)[nH]c(=O)c2c1C
IC50 [1]: 2.3 µM
IC50 [2]: 0.88 µM
EC50 [3]: 1.5 µM
EC50 [4]: 0.0018 µM
EC50 [5]: 0.26 µM

SMILES: CCOC(=O)c1sc2nc(CC(=O)NNC(=S)Nc3ccccc3)[nH]c(=O)c2c1C
IC50 [7]: 0.00156 µM
IC50 [8]: 1.21 µM
IC50 [1]: 9.3 µM
IC50 [2]: 1.47 µM
IC50 [9]: 1500 µM

More lines, main results first:

EC50 [3]: 1.8 µM
EC50 [4]: 1.2 µM
SMILES: O=c1[nH]c(Cc2nnc(S)n2-c2ccccc2)nc2sc3c(c12)CCCC3
IC50 [1]: 0.00095 µM
IC50 [2]: 1800 µM
EC50 [5]: 0.46 µM

EC50 [3]: 2.12 µM
EC50 [4]: 1.54 µM
EC50 [6]: 2.52 µM
EC50 [10]: 2.18 µM
SMILES: NNC(=O)Cc1nc2sc3c(c2c(=O)[nH]1)CCCC3
EC50 [5]: 2.21 µM

EC50 [3]: 0.04 µM
EC50 [4]: 1.8 µM
EC50 [6]: 0.032 µM
EC50 [10]: 1.02 µM
SMILES: CCNC(=S)NNC(=O)Cc1nc2sc3c(c2c(=O)[nH]1)CCCC3
EC50 [5]: 0.12 µM

EC50 [3]: 0.089 µM
EC50 [10]: 0.19 µM
SMILES: CCNC(=S)NNC(=O)Cc1nc2sc(C(=O)OCC)c(C)c2c(=O)[nH]1
IC50 [8]: 0.0391 µM
IC50 [1]: 1.7 µM
EC50 [5]: 0.025 µM

EC50 [3]: 2.43 µM
EC50 [4]: 0.13 µM
EC50 [10]: 2.08 µM
SMILES: CCn1c(S)nnc1Cc1nc2sc3c(c2c(=O)[nH]1)CCCC3
IC50 [1]: 1.69 µM
EC50 [5]: 1.14 µM

EC50 [3]: 0.91 µM
EC50 [4]: 1.16 µM
EC50 [6]: 2.34 µM
EC50 [10]: 1.4 µM
SMILES: CCn1c(S)nnc1Cc1nc2sc(C(=O)O)c(C)c2c(=O)[nH]1
EC50 [5]: 1.4 µM
